Drawing on BindingDB's records for doi:10.1021/jm990049j (Dupont Pharmaceuticals, 2000), this text covers IC50 for 29 compounds.

In this assay the target is Integrin alpha-IIb/beta-3 (Homo sapiens, UniProt P08514+P05106). The assay is described as follows: Inhibition of aggregation of human gel-purified platelets (GPIIbIIIa GPP). In short, it runs like this:
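Human platelets from healthy-volunteer platelet-rich plasma were gel-purified on sepharose and used at 2×10^8 platelets/mL with 1 mM CaCl2 and 1 mg/mL fibrinogen. Aggregation was measured with or without compound at several concentrations and IC50 calculated. Values are single determinations.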

Chain of Integrin alpha-IIb/beta-3 (P05106 27-788 limits assumed): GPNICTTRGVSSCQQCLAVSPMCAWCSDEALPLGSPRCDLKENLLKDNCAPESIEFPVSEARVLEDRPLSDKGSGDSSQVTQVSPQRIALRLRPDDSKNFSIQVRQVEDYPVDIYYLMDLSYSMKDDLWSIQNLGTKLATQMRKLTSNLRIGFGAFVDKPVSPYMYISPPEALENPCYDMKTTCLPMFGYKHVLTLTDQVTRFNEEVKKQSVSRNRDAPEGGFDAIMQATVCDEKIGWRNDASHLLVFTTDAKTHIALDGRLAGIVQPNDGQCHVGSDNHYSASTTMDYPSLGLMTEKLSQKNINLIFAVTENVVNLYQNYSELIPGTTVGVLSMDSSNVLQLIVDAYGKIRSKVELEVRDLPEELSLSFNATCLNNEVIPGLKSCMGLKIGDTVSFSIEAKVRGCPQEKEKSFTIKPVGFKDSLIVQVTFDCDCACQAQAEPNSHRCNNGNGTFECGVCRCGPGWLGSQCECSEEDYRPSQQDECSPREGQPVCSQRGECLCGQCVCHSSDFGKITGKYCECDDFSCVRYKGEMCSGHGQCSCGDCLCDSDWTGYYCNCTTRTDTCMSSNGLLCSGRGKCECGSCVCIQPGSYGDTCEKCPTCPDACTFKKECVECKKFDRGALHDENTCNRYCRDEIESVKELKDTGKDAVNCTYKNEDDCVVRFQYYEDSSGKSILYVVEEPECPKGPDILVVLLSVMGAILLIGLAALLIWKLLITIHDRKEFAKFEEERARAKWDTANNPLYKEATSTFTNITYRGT
Chain of Integrin alpha-IIb/beta-3 (P08514 32-887 limits assumed): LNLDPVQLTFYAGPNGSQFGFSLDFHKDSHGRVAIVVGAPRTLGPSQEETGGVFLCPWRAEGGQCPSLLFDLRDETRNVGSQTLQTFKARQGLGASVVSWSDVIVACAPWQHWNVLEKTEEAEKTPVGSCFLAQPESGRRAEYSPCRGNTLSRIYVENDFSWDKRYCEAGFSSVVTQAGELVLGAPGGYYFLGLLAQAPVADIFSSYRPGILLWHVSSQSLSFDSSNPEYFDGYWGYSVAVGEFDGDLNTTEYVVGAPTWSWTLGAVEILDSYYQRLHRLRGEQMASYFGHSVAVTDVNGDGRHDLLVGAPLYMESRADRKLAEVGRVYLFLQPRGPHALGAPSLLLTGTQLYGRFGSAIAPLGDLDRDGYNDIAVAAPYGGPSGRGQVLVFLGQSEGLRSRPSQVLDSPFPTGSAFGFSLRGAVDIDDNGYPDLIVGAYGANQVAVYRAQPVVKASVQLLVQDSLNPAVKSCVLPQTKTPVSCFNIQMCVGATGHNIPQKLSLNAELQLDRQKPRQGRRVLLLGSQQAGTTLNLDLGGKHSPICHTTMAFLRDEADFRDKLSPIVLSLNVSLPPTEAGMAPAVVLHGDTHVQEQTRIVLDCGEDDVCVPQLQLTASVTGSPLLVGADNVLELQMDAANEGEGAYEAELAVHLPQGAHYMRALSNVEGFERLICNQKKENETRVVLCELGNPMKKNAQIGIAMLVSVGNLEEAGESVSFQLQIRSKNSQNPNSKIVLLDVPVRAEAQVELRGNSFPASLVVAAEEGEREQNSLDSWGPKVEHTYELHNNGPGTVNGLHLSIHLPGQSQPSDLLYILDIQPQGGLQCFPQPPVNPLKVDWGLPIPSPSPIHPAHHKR
Chain of Integrin alpha-IIb/beta-3 (P08514 891-1039 limits assumed): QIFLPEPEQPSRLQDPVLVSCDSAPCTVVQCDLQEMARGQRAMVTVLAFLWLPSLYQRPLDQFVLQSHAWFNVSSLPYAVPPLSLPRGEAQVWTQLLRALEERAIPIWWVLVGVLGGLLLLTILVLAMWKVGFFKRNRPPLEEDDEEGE

A word on the IC50: it is the concentration needed to halve the response being measured. Turning to `O=C(NC[C@H](NS(=O)(=O)c1ccc(Cl)c(Cl)c1)C(=O)O)c1ccc2c(cnn2CCCNc2ncc[nH]2)c1` [2-(3,4-Dichloro-benzenesulfonylamino)-3-({1-[3-(1H-imidazol-2-ylamino)-propyl]-1H-indazole-5-carbonyl}-amino)-propionic acid], the half-maximal inhibitory concentration (IC50) worked out at 790 nM.
Then `Cc1cc(C)c(NS(=O)(=O)N[C@@H](CNC(=O)c2ccc3c(cnn3CCCNc3ccccn3)c2)C(=O)O)c(C)c1` [3-[1-[3-(N-Pyridin-2ylamino)propyl]indazol-5-ylcarbonylamino]-2(S)-(2,4,6-trimethylphenylaminosulfonylamino) propionic acid], with 36000 nM.
Then `O=C(NC[C@H](NS(=O)(=O)Nc1ccccc1)C(=O)O)c1ccc2c(cnn2CCCNc2ccccn2)c1` [3-[1-[3-(N-Pyridin-2ylamino)propyl]indazol-5-ylcarbonylamino]-2(S)-(phenylaminosulfonylamino) propionic acid], with 7800 nM; and `Cc1cc(-c2ccccc2)cc(C)c1S(=O)(=O)N[C@@H](CNC(=O)c1ccc2c(cnn2CCCNc2ncc[nH]2)c1)C(=O)O` [2-(3,5-Dimethyl-biphenyl-4-sulfonylamino)-3-({1-[3-(1H-imidazol-2-ylamino)-propyl]-1H-indazole-5-carbonyl}-amino)-propionic acid], with 74 nM; and `COc1ccc(S(=O)(=O)N[C@@H](CNC(=O)c2ccc3c(cnn3CCCNc3ncc[nH]3)c2)C(=O)O)cc1` [3-({1-[3-(1H-Imidazol-2-ylamino)-propyl]-1H-indazole-5-carbonyl}-amino)-2-(4-methoxy-benzenesulfonylamino)-propionic acid], with 410 nM.
Then `Cc1cc(C)c(S(=O)(=O)N[C@@H](CNC(=O)c2ccc3c(cnn3CCCNC3=NCCN3)c2)C(=O)O)c(C)c1` [3-({1-[3-(4,5-Dihydro-1H-imidazol-2-ylamino)-propyl]-1H-indazole-5-carbonyl}-amino)-2-(2,4,6-trimethyl-benzenesulfonylamino)-propionic acid], with 57 nM; and `CC(C)(C)c1ccc(S(=O)(=O)N[C@@H](CNC(=O)c2ccc3c(cnn3CCCNc3ncc[nH]3)c2)C(=O)O)cc1` [2-(4-tert-Butyl-benzenesulfonylamino)-3-({1-[3-(1H-imidazol-2-ylamino)-propyl]-1H-indazole-5-carbonyl}-amino)-propionic acid], with 2000 nM.
Compound `O=C(NC[C@H](NS(=O)(=O)c1ccccc1)C(=O)O)c1ccc2c(cnn2CCCNc2ncc[nH]2)c1` [2-Benzenesulfonylamino-3-({1-[3-(1H-imidazol-2-ylamino)-propyl]-1H-indazole-5-carbonyl}-amino)-propionic acid] showed an IC50 of 34 nM.
The same measure for `Cc1cc(C)c(S(=O)(=O)N[C@H](CNC(=O)c2ccc3c(cnn3CCCNc3ncc[nH]3)c2)C(=O)O)c(C)c1`: 5000 nM; for `O=C(NC[C@H](NS(=O)(=O)c1ccc(C(F)(F)F)cc1)C(=O)O)c1ccc2c(cnn2CCCNc2ncc[nH]2)c1` [3-({1-[3-(1H-Imidazol-2-ylamino)-propyl]-1H-indazole-5-carbonyl}-amino)-2-(4-trifluoromethyl-benzenesulfonylamino)-propionic acid]: 4400 nM; for `O=C(NC[C@H](NS(=O)(=O)c1c(Cl)cccc1Cl)C(=O)O)c1ccc2c(cnn2CCCNc2ncc[nH]2)c1` [2-(2,6-Dichloro-benzenesulfonylamino)-3-({1-[3-(1H-imidazol-2-ylamino)-propyl]-1H-indazole-5-carbonyl}-amino)-propionic acid]: 12 nM.
With `O=C(N[C@@H](CNC(=O)c1ccc2c(cnn2CCCNc2ccccn2)c1)C(=O)O)OCc1ccccc1` [2-Benzyloxycarbonylamino-3-({1-[3-(pyridin-2-ylamino)-propyl]-1H-indazole-5-carbonyl}-amino)-propionic acid], the IC50 is greater than 10000 nM.
Then `O=C(NC[C@H](NS(=O)(=O)c1ccc2ccccc2c1)C(=O)O)c1ccc2c(cnn2CCCNc2ncc[nH]2)c1` [3-({1-[3-(1H-Imidazol-2-ylamino)-propyl]-1H-indazole-5-carbonyl}-amino)-2-(naphthalene-2-sulfonylamino)-propionic acid], with 81 nM.
The same measure for `Cc1cc(C)c(S(=O)(=O)N[C@@H](CNC(=O)c2ccc3c(cnn3CCCNc3ccccn3)c2)C(=O)O)c(C)c1` [3-({1-[3-(Pyridin-2-ylamino)-propyl]-1H-indazole-5-carbonyl}-amino)-2-(2,4,6-trimethyl-benzenesulfonylamino)-propionic acid]: 220 nM; for `Cc1cccc(C)c1S(=O)(=O)N[C@@H](CNC(=O)c1ccc2c(cnn2CCCNc2ncc[nH]2)c1)C(=O)O` [2-(2,6-Dimethyl-benzenesulfonylamino)-3-({1-[3-(1H-imidazol-2-ylamino)-propyl]-1H-indazole-5-carbonyl}-amino)-propionic acid]: 74 nM.
The same measure for `Cc1ccc(S(=O)(=O)N[C@@H](CNC(=O)c2ccc3c(cnn3CCCNc3ncc[nH]3)c2)C(=O)O)cc1` [3-({1-[3-(1H-Imidazol-2-ylamino)-propyl]-1H-indazole-5-carbonyl}-amino)-2-(toluene-4-sulfonylamino)-propionic acid]: 83 nM.
For the compound `O=C(NC[C@H](NS(=O)(=O)NCc1ccccc1)C(=O)O)c1ccc2c(cnn2CCCNc2ccccn2)c1` [3-[1-[3-(N-Pyridin-2ylamino)propyl]indazol-5-ylcarbonylamino]-2(S)-(phenylmethylaminosulfonylamino) propionic acid], the IC50 is 8100 nM. This IC50 lies about 98-fold higher than the previous one.
In turn, `CC(C)COC(=O)N[C@@H](CNC(=O)c1ccc2c(cnn2CCCNc2ccccn2)c1)C(=O)O` [2-Isobutoxycarbonylamino-3-({1-[3-(pyridin-2-ylamino)-propyl]-1H-indazole-5-carbonyl}-amino)-propionic acid] showed an IC50 of 25000 nM. Compared with the last compound, the IC50 is about 3.1-fold higher.
`Cc1cc(C)c(S(=O)(=O)N[C@@H](CNC(=O)c2ccc3c(cnn3CCCNc3ncc[nH]3)c2)C(=O)O)c(C)c1` [3-({1-[3-(1H-Imidazol-2-ylamino)-propyl]-1H-indazole-5-carbonyl}-amino)-2-(2,4,6-trimethyl-benzenesulfonylamino)-propionic acid] came in with an IC50 of 21 nM.
Compound `O=C(NC[C@H](NS(=O)(=O)c1ccc(Cl)cc1)C(=O)O)c1ccc2c(cnn2CCCNc2ncc[nH]2)c1` [2-(4-Chloro-benzenesulfonylamino)-3-({1-[3-(1H-imidazol-2-ylamino)-propyl]-1H-indazole-5-carbonyl}-amino)-propionic acid] yielded a half-inhibitory concentration (IC50) of 260 nM.
Then `O=C(NC[C@H](NS(=O)(=O)c1ccc(-c2ccccc2)cc1)C(=O)O)c1ccc2c(cnn2CCCNc2ncc[nH]2)c1` [2-(Biphenyl-4-sulfonylamino)-3-({1-[3-(1H-imidazol-2-ylamino)-propyl]-1H-indazole-5-carbonyl}-amino)-propionic acid], with 130 nM; and `O=C(N[C@@H](CNC(=O)c1ccc2c(cnn2CCCNc2ncc[nH]2)c1)C(=O)O)OCc1ccccc1` [2-Benzyloxycarbonylamino-3-({1-[3-(1H-imidazol-2-ylamino)-propyl]-1H-indazole-5-carbonyl}-amino)-propionic acid], with 1000 nM; and `O=C(NC[C@H](NS(=O)(=O)c1ccccc1)C(=O)O)c1ccc2c(cnn2CCCNc2ccccn2)c1` [2-Benzenesulfonylamino-3-({1-[3-(pyridin-2-ylamino)-propyl]-1H-indazole-5-carbonyl}-amino)-propionic acid], with 290 nM.
Then `O=C(NC[C@H](NS(=O)(=O)c1cccc2ccccc12)C(=O)O)c1ccc2c(cnn2CCCNc2ncc[nH]2)c1` [3-({1-[3-(1H-Imidazol-2-ylamino)-propyl]-1H-indazole-5-carbonyl}-amino)-2-(naphthalene-1-sulfonylamino)-propionic acid], with 39 nM; and `Cc1cc(C)c(S(=O)(=O)N[C@@H](CNC(=O)c2ccc3c(cnn3CCC(=O)Nc3ncc[nH]3)c2)C(=O)O)c(C)c1` [3-({1-[2-(1H-Imidazol-2-ylcarbamoyl)-ethyl]-1H-indazole-5-carbonyl}-amino)-2-(2,4,6-trimethyl-benzenesulfonylamino)-propionic acid], with 4000 nM; and `CCCCS(=O)(=O)N[C@@H](CNC(=O)c1ccc2c(cnn2CCCNc2ccccn2)c1)C(=O)O` [2-(Butane-1-sulfonylamino)-3-({1-[3-(pyridin-2-ylamino)-propyl]-1H-indazole-5-carbonyl}-amino)-propionic acid], with 9000 nM.
Then `Cc1cc(C)c(S(=O)(=O)N[C@@H](CC(=O)Nc2ccc3c(cnn3CCCNc3ccccn3)c2)C(=O)O)c(C)c1` [N-{1-[3-(Pyridin-2-ylamino)-propyl]-1H-indazol-5-yl}-2-(2,4,6-trimethyl-benzenesulfonylamino)-succinamic acid], with 41000 nM.
As for `Cc1cc(C)c(S(=O)(=O)N[C@@H](CNC(=O)c2ccc3c(cnn3CCCNC3=NCCCN3)c2)C(=O)O)c(C)c1` [3-({1-[3-(1,4,5,6-Tetrahydro-pyrimidin-2-ylamino)-propyl]-1H-indazole-5-carbonyl}-amino)-2-(2,4,6-trimethyl-benzenesulfonylamino)-propionic acid], the IC50 was 66 nM.
As for `CC(=O)Nc1ccc(S(=O)(=O)N[C@@H](CNC(=O)c2ccc3c(cnn3CCCNc3ncc[nH]3)c2)C(=O)O)cc1` [2-(4-Acetylamino-benzenesulfonylamino)-3-({1-[3-(1H-imidazol-2-ylamino)-propyl]-1H-indazole-5-carbonyl}-amino)-propionic acid], the IC50 came to 400 nM.
